Compounds with a hit are over-represented: about 3.1% of the library has one in this group of screens.
core dimer inh – blocks dimerization of HCV core protein | TR-FRET GST/Flag-core106 dimerization, 1536-well | inhibition, % at 5 µM | 300,000 tested, 0.33% active | AID 1899;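 active = inhibition above the mean of all tested compounds plus 3 SD, set per screening campaign, cut at about 45% in these data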
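test system = GST/Flag-tagged HCV core106 proteins | probe or stimulus = Eu donor and XL665 acceptor anti-tag antibodies | times = compound-protein-antibody incubation 4 h at 22.5 °C | signal = TR-FRET, excitation 340 nm, emission 617 and 671 nm | measure = percent inhibition of core106 dimerization signal | controls = wells lacking GST-core106 and wells with excess unlabelled core106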
NadD inh – inhibitors of Staphylococcus aureus NadD | purified NadD enzyme, colorimetric absorbance read-out | AID 602399 | 360,000 tested, 0.78% active | inhibition, % at 20 µM; in the data active = inhibition above about 26%
Myeloid diff MLP – myeloid differentiation induction; ER-HoxA9 myeloid progenitors, lysozyme-GFP differentiation, flow cytometry; calls only at 10 µM; 360,000 tested, 1% active; AID 624256;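 active = normalized GFP-positive differentiation at or above the plate's own cutoff, the solvent-only control mean plus 3 SD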;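 also: cells exposed to compound for four days before flow analysis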
PP1 inh – PP1-alpha (human) inhibition in PP5 counter-screen; purified PP1alpha, OMFP fluorescence; inhibition, % at 6.7 µM; 320,000 tested, 0.9% active; AID 2235;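 active = inhibition above the mean inhibition of all tested compounds plus 3 SD, computed separately for each screening campaign, cut at about 15% in these data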
Target sequence (P62136 whole entry, looked up): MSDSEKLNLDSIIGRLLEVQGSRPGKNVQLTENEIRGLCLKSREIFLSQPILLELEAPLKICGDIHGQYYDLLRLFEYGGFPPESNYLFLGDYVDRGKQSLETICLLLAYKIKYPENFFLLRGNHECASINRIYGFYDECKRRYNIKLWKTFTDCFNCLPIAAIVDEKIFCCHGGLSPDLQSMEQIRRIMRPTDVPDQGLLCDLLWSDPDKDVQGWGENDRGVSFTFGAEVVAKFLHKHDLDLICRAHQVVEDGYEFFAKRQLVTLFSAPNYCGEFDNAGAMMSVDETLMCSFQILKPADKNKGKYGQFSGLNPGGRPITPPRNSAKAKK
PP5 inh – inhibitors of human protein phosphatase 5 (PP5) | inhibition, % at 6.7 µM | 320,000 tested, 0.18% active | P53041 | purified PP5c, OMFP substrate fluorescence | AID 1987;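 active = inhibition above the campaign's mean inhibition across all tested compounds plus 3 SD, cut at about 9.5% in these data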;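 also: 0% = DMSO only and 100% = 100 µM cantharidin control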
Fh CTSL1 inh – cathepsin L1 inhibition, PFM18AAP counter-screen. AID 1906. 300,000 tested, 0.49% active. recombinant F. hepatica cathepsin L1, Z-Leu-Arg-MCA fluorescence. inhibition, % at 5.96 µM;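 active = inhibition above the mean of all tested compounds plus 3 SD, set per screening campaign, cut at about 17% in these data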;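 also: 0% = plate median of test compound wells and 100% = 1 µM Z-Phe-Ala-diazomethylketone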
Myeloid diff – compounds promoting myeloid differentiation. shares compounds with Myeloid diff MLP. ER-HoxA9 myeloid progenitors, GFP/Mac1 double-positive flow. calls only. 2,300 tested, 2% active;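 active = share of green or green-and-red cells above 9 and 9% in run 1 or 4 and 3% in run 2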
GFP autofluor – flagged as fluorescent in myeloid differentiation counter-screen | 2,300 tested, 7.4% active | shares compounds with Myeloid diff MLP | fluorescence response, % (concentration not given with the values) | ER-HoxA9 myeloid progenitors, no estrogen, GFP autofluorescence flow cytometry; vehicle wells 0%, positive control 100%;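 active = over 5% cells positive for green fluorescent reporter, or over 2% positive for both it and APC stain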;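 also: range taken on the double positive population between DMSO and positive control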
* marks the source's active call; other numbers are inactive results; i = inactive; x = no result shown; + = active, no number.

SMILES | core dimer inh | NadD inh | Myeloid diff MLP | PP1 inh | PP5 inh | Fh CTSL1 inh | Myeloid diff | GFP autofluor
Cc1ccc(S(=O)(=O)N(C)C)cc1NC(=S)NCCCn1ccnc1 | 1.1 | 6.0 | i | -3.2 | -0.1 | -1.5 | x | x
CC(C)(C)c1csc(N/N=C/c2ccc(O)cc2)n1 | -3.6 | 9.4 | i | 1.0 | 1.3 | -7.3 | x | x
Cc1ccc(S(=O)(=O)N(C)C[C@H]2Oc3c(NC(=O)Nc4cccc5ccccc45)cccc3C(=O)N([C@@H](C)CO)C[C@@H]2C)cc1 | x | -3.5 | i | x | x | x | i | 0.0
Cc1ccc(Cn2nnc3c(=O)[nH]c(C4CCCN(S(=O)(=O)c5ccc(F)cc5)C4)nc32)cc1 (stereo not drawn) | 14.3 | 19.3 | i | 2.7 | 0.8 | 1.6 | x | x
CC1=Nc2ccc(C)c3nc(C)cc(c23)N1c1ccc(C)cc1 | -0.3 | 10.1 | + | -5.7 | 2.9 | -1.6 | i | 0.0
CSc1nc(NCCN(C)C)c2sc3nc(-c4ccco4)c4c(c3c2n1)CCC4 | x | -4.2 | i | x | x | x | x | x
COc1cc2c(cc1NC(=O)C(C)N1CCN(S(=O)(=O)c3ccc(C)c(C)c3)CC1)oc1ccccc12 (stereo not drawn) | 8.1 | 0.7 | i | -1.6 | -2.6 | -2.1 | x | x
CCn1c(=O)c(C(=O)Nc2ccccc2F)c(O)c2ccccc21 | 10.0 | -6.7 | i | -3.8 | 1.4 | 1.2 | x | x
COc1ccc(Cl)cc1S(=O)(=O)N(C)CC(=O)NCc1ccccn1 | 13.7 | -2.4 | i | 1.4 | 4.7 | -1.8 | x | x
O=C(CSc1nc2ccccc2s1)N1N=C(c2cccs2)CC1c1ccc(F)cc1 (stereo not drawn) | 19.1 | 0.4 | i | 10.3 | 3.1 | 2.6 | x | x
CSc1ncccc1C(=O)OCC(=O)Nc1nc(C)c(Cl)cc1Cl | x | -0.6 | i | x | x | x | x | x
Oc1ccc(Br)cc1-c1ccnn1-c1ccccc1 | -0.1 | -3.0 | + | 3.0 | 0.9 | -3.5 | i | 0.0
Cc1ccc(-c2cnc3c(c2)C(=O)N([C@H](C)CO)C[C@@H](C)[C@@H](CN(C)C(=O)Cc2ccccc2)O3)cc1 | x | 10.7 | i | x | x | x | i | 0.3
Cc1ccc(C)c(C(=O)NCCN(C)C)c1 | 1.5 | -2.5 | i | -1.3 | -1.2 | -0.8 | x | x
Cc1nc2c(oc3ccccc32)c(=O)o1 | 2.0 | -2.8 | + | -2.3 | 0.7 | -2.6 | i | 0.0
COc1ccc2cc(C3=CCCC3(C)C(=O)O)ccc2c1 (stereo not drawn) | x | -2.8 | i | x | x | x | x | x
CSCc1c(C(=O)OCC(=O)NC2CCCCC2)oc2ccccc12 | x | -5.8 | i | 1.3 | 0.2 | x | x | x
COc1ccc(C(C)(C)C)cc1NC(=O)CSc1ncn[nH]1 | x | 1.9 | i | x | x | x | x | x
CNCCNC[C@H](Cc1cccc2ccccc12)NCCc1ccccc1 | x | -8.1 | i | x | x | x | x | x
COc1cc(C=C(c2nc3ccccc3s2)c2nc3ccccc3s2)ccc1O | 17.1 | 26.3 | i | -0.5 | 4.4 | -0.3 | x | x
COc1cc(/C=C/C(=O)NCCc2ccc(S(N)(=O)=O)cc2)ccc1OCC#N | -1.9 | -1.7 | i | -2.0 | 1.4 | 2.1 | x | x
NS(=O)(=O)c1cccc(NC(=O)c2cccnc2Oc2ccccc2)c1 | -0.7 | -6.0 | i | -3.9 | 2.2 | 6.0 | x | x
Cc1ccc(CCNC(=O)CCS(=O)(=O)c2cc3c(cc2C)NC(=O)CO3)cc1 | 7.6 | -0.8 | i | -6.6 | 2.3 | -5.0 | i | 0.2
CCCCN1C(=O)C(CC(=O)NCCc2ccccn2)CC(C(=O)N(C)C)=C1C (stereo not drawn) | x | 10.7 | i | x | x | x | i | 18.2*
CSc1nc(N)nc2c1ncn2CC(=O)NCc1ccc2[nH]ccc2c1 | x | 9.1 | i | x | x | x | x | x
SMILES | core dimer inh | NadD inh | Myeloid diff MLP | PP1 inh | PP5 inh | Fh CTSL1 inh | Myeloid diff | GFP autofluor
Cc1ccc(S(=O)(=O)NCc2ccco2)cc1C(N)=O | 2.8 | 0.2 | + | -2.4 | 0.0 | 4.2 | i | 0.4
Cn1c(CCNC(=O)c2ccco2)nc2cc(NC(=O)c3ccccc3Cl)ccc21 | 8.3 | 5.3 | i | -0.8 | -0.2 | -4.9 | x | x
CC1(C(=O)Nc2ccc(S(=O)(=O)Nc3ncccn3)cc2)CCCC1 | x | 1.2 | i | x | x | x | x | x
COc1cc2c(cc1OC)-c1cc3ccc4c(c3c[n+]1CC2)OCO4 | -6.5 | 3.2 | + | 0.1 | 4.9 | 51.5* | + | 0.7
C#CCOCCOCCOCCNc1nc(N2CCOCC2)nc(N2CCN(C(=O)[C@H](Cc3cc4ccccc4[nH]3)n3cc([C@@H](N)C(C)CC)nn3)CC2)n1 (stereo partly drawn) | 4.6 | 4.9 | i | 4.1 | 1.9 | 2.4 | x | x
Cc1cc(N2CCCCC2)nc(N)n1 | -5.0 | -1.4 | + | -0.8 | 1.3 | -3.7 | i | 0.0
Cc1ccc(C2=NN(C(=O)c3cccs3)C(c3ccccc3O)C2)cc1 (stereo not drawn) | 14.6 | 7.4 | i | 1.8 | 2.2 | 1.9 | x | x
CCC(=O)Nc1nnc(Sc2ccc(N(C)C)cc2)s1 | 6.2 | 1.6 | i | 2.2 | -0.6 | -2.8 | x | x
COc1ccc(N2CCN(C(=O)COC(=O)c3ccc(OC(F)F)cc3)CC2)cc1 | x | -5.8 | i | -3.1 | 0.5 | x | x | x
c1ccc2c(c1)CCc1c(-c3ccncc3)n[nH]c1-2 | x | -3.7 | + | 0.5 | 3.5 | x | i | 0.3
Cn1c(N)c(C(=O)COC(=O)c2ccco2)c(=O)n(C)c1=O | -2.9 | -3.7 | + | -3.4 | -2.1 | -1.6 | i | 0.4
COc1ccc(NC(=S)N2CCN(c3ccc4c(c3)C3CCN(C(=O)OCc5ccccc5)C4C3)CC2)c(OC)c1 (stereo not drawn) | x | 18.7 | i | x | x | x | x | x
CCc1ccc(N(CC(=O)Nc2ccc(OC)cc2OC)S(C)(=O)=O)cc1 | 0.9 | -6.2 | i | -2.9 | 0.7 | 1.5 | x | x
Cc1cn([C@H]2C[C@H](O)[C@@H](/C=C/C(=O)NCCc3ccc(S(N)(=O)=O)cc3)O2)c(=O)[nH]c1=O | x | -3.2 | i | x | x | x | x | x
COc1ccccc1CNC(=O)CCNC(=O)C1CCN(S(=O)(=O)c2ccccc2)CC1 | 5.0 | -4.1 | i | 1.4 | 0.3 | -0.7 | x | x
CCOC(=O)c1c(C)[nH]c(C)c1C(=O)CSc1nc2ccccc2c(=O)n1-c1ccc(CC)cc1 | 13.4 | 5.5 | i | -1.1 | 4.1 | 2.1 | x | x
Nc1ccc2ccccc2c1N=Nc1ccccc1 | x | -5.4 | i | x | x | x | x | x
O=c1[nH]c(Cc2ccccc2)nc2c1oc1ccccc12 | -3.1 | -1.3 | i | 6.6 | 3.3 | 5.5 | x | x

Screening data deposited in PubChem by several laboratories.
